The text below walks through data of PMC6612960 (Drug Design, Development and Therapy, 2019).

Data set [1] deals with K562/MDR cells. The experiment in a line: MTT assay, K562/MDR cells. The class given is cell-based, human. The note with it: K562/MDR vs K562. (Tetrazolium dyes change colour on reduction, which living cells bring about.)
In data set [2] the test system is Peripheral blood mononuclear cells (PBMCs). The experiment in a line: Trypan Blue dye exclusion, PBMCs. In kind it is cell-based. The note with it: 2 μM, 24 hours, mouse PBMCs. An outline of the steps:
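PBMCs from mouse blood isolated by Ficoll density gradient and seeded at 5×10^5 cells/well in 12-well plates in RPMI 1640 with 10% FBS. Treated with test compound (2, 4, 10 μM), PBS or melittin at 37°C for 24 h. Stained with 0.4% Trypan Blue for 5 min, washed three times in PBS and viewed by fluorescence microscopy.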

Data set [3] deals with HEK293 cells. The experiment in a line: Peptide binding assay. In kind it is cell-based, human. The note with it: HEK293, 30 minutes, 37°C, flow cytometry. Summed up: (§1)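 Cells (human lines or mouse erythrocytes) resuspended in PBS at 1×10^6/ml and exposed to FITC-labelled peptide at 37°C for 30 min in the dark. Washed in PBS and read by flow cytometry as mean fluorescence of 10,000 cells. Mean±SEM of three independent experiments.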
(In general: A flow cytometer gives signals particle by particle.)

The test system of data set [4] is Jurkat cells. The experiment in a line: Confocal laser scanning microscopy, Jurkat. The note with it: incubation 30 minutes. In kind it is cell-based, human. An outline of the steps: (§2)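 Cells exposed to FITC-labelled peptide for 30 min in the dark, harvested, rinsed three times in PBS and imaged at once by CLSM (488 nm argon excitation for FITC). For mitochondrial co-localisation, cells were then given 30 nM rhodamine 123 for 30 min in the dark, washed and imaged with 488 nm (FITC) and 525 nm (rhodamine 123) laser lines.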

Data set [5] relates to K562/MDR cells. In words: Confocal laser scanning microscopy, K562/MDR. The note with it: incubation 30 minutes. The class given is cell-based, human. Summed up:
as §2

Data set [6] has as its system erythrocytes. In words: Peptide binding assay. The class given is cell-based. The note with it: mouse erythrocytes, 30 minutes, 37°C, flow cytometry. Summed up:
as §1

Data set [7] relates to non-cancer cells. The note with it: even at 120 μM; cited from earlier work.
Data set [8] relates to Jurkat cells. In words: LDH release, Jurkat. The note with it: CM4 treatment (3, 9, 30 μM). In kind it is cell-based, human. An outline of the steps: (§3)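 Cells (1×10^5/mL) in RPMI 1640 held 4 h at 37°C, then exposed to peptide at 3, 9 or 30 μM for varying times. PBS and 2% Triton X-100 controls. Cell-free supernatant mixed with tetrazolium salt reagent; formazan read at 490 nm. Leakage % = [(A−C)/(P−C)]×100 (C = PBS, P = Triton). Mean±SEM of four independent experiments.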
Background: LDH in the medium is a marker of cell lysis.

Data set [9] relates to K562/MDR cells. In words: LDH release, K562/MDR. In kind it is cell-based, human. The note with it: CM4 treatment (3, 9, 30 μM). An outline of the steps:
as §3

Data set [10] deals with leukemia cells (K562, THP-1, and U937 cells). The note with it: read-out: IC50, anticancer activity in leukemia cells; cited from earlier work.

For the compound `COc1cccc2c1C(=O)c1c(O)c3c(c(O)c1C2=O)C[C@@](O)(C(=O)CO)C[C@@H]3O[C@H]1C[C@H](N)[C@H](O)[C@H](C)O1` [doxorubicin], the “resistance of K562/MDR compared with K562 cells” value in data set [1] is “a certain resistence”.

Regarding `CC[C@H](C)[C@H](NC(=O)CN)C(=O)NCC(=O)N[C@@H](C)C(=O)N[C@H](C(=O)N[C@@H](CC(C)C)C(=O)N[C@@H](CCCCN)C(=O)N[C@H](C(=O)N[C@@H](CC(C)C)C(=O)N[C@H](C(=O)N[C@H](C(=O)NCC(=O)N[C@@H](CC(C)C)C(=O)N1CCC[C@H]1C(=O)N[C@@H](C)C(=O)N[C@@H](CC(C)C)C(=O)N[C@H](C(=O)N[C@@H](CO)C(=O)N[C@@H](Cc1c[nH]c2ccccc12)C(=O)N[C@H](C(=O)N[C@@H](CCCCN)C(=O)N[C@@H](CCCNC(=N)N)C(=O)N[C@@H](CCCCN)C(=O)N[C@@H](CCCNC(=N)N)C(=O)N[C@@H](CCC(N)=O)C(=O)N[C@@H](CCC(N)=O)C(N)=O)[C@@H](C)CC)[C@@H](C)CC)[C@@H](C)O)[C@@H](C)O)C(C)C)C(C)C` [melittin], the “cytotoxicity of PBMCs” value in data set [2] was 100%.

Consider “FITC-myristoyl-CM4: fluorescein isothiocyanate labeled myristoyl-CM4 (GRWKIFKKIEKVGQNIRDGIVKAGPAVAVVGQAATI; not fully specified; FITC, myristoyl, C-terminal amide)”, for which the “fluorescence intensity on cells” value in [3] and in data set [6] was “very weak” in each case. The “FITC signal on the cells (CLSM)” value in [4] and in [5] was “stronger than the FITC-CM4 signal” throughout.

Broadly, the IC50 is the concentration needed to halve the response being measured. As to “GRWKIFKKIEKVGQNIRDGIVKAGPAVAVVGQAATI-NH2 [CM4]”, the “cytotoxicity towards non-cancer cells” value in [7] is listed as “no cytotoxicity”. In addition, the LDH release entry in data set [8] and in data set [9] was “Virtually no LDH was released” throughout. Also, the IC50 in [10] was 20 to 40 µM.
